Publication PMC10957407 (Food Chemistry: X, 2024)
Converted amounts (≈) assume the structure as drawn.

Columns and labels:
[1] = test system: 1-G12; assay: icELISA with mAb 1-G12; assay type: binding, Balb/c mice; settings: for CR: CR%=IC50 6-GG/IC50 test compound x100%
Procedure, shortened: (§1)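 Ascites-derived mAbs (caprylic acid–ammonium sulfate purified) from female Balb/c mice immunized with hapten–BSA. Plates coated with hapten–OVA in carbonate buffer (0.5 mol L−1, pH 9.6), blocked with 5% skim milk, washed with PBST, and detected with goat anti-mouse IgG-HRP; reaction stopped with 2 mol L−1 H2SO4. Analyte stocks (1 mg/mL, 70% methanol) were diluted in 10% methanol-PBS. IC50 values were fitted, and cross-reactivity was calculated for capsaicinoids, gingerol derivatives and eight other compounds.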

[2] = test system: 1-F12; assay: icELISA with mAb 1-F12; assay type: binding, Balb/c mice; settings: for CR: CR%=IC50 6-GG/IC50 test compound x100%
Procedure, shortened: as §1

[3] = test system: 1-D6; assay: icELISA with mAb 1-D6; assay type: binding, Balb/c mice; settings: for CR: CR%=IC50 6-GG/IC50 test compound x100%
Procedure, shortened: as §1

[4] = test system: 4-AT4; assay: icELISA with mAb 4-AT4; assay type: binding
[5] = test system: 5-D8; assay: icELISA with mAb 5-D8; assay type: binding
[6] = test system: 6-AT6; assay: icELISA with mAb 6-AT6; assay type: binding
[7] = test system: 2-LD2; assay: icELISA with mAb 2-LD2; assay type: binding
[8] = test system: 3-LD3; assay: icELISA with mAb 3-LD3; assay type: binding
[9] = test system: 5-3H1; assay: icELISA with mAb 5-3H1; assay type: binding
[10] = mAb 1-G12, specific evaluation (Table 1, Fig. 3D)
[11] = mAb 1-F12, specific evaluation (Table 1, Fig. 3B)
[12] = mAb 1-D6, specific evaluation (Table 1, Fig. 3C)
[13] = coating antigen Hapten 1-OVA, mAb 1-G12
[14] = coating antigen Hapten 2-OVA, mAb 1-G12
[15] = coating antigen Hapten 3-OVA, mAb 1-G12
[16] = coating antigen Hapten 4-OVA, mAb 1-G12
[17] = coating antigen Hapten 5-OVA, mAb 1-G12
[18] = coating antigen Hapten 6-OVA, mAb 1-G12
[19] = coating antigen Hapten 1-OVA, mAb 1-F12
[20] = coating antigen Hapten 2-OVA, mAb 1-F12
[21] = coating antigen Hapten 3-OVA, mAb 1-F12
[22] = coating antigen Hapten 4-OVA, mAb 1-F12
[23] = coating antigen Hapten 5-OVA, mAb 1-F12 (optimal combination)
[24] = coating antigen Hapten 6-OVA, mAb 1-F12
[25] = coating antigen Hapten 1-OVA, mAb 1-D6
[26] = coating antigen Hapten 2-OVA, mAb 1-D6
[27] = coating antigen Hapten 3-OVA, mAb 1-D6
[28] = coating antigen Hapten 4-OVA, mAb 1-D6
[29] = coating antigen Hapten 5-OVA, mAb 1-D6
[30] = coating antigen Hapten 6-OVA, mAb 1-D6

COc1cccc(CNC(=O)CC#N)c1 [2-Cyano-N-(3-methoxybenzyl) acetamide]
IC50 [1, 10]: >4 mg/L | CR ([1]; mAb 1-G12): <14.01% | IC50 [2, 11]: >4 mg/L | CR ([2]; mAb 1-F12): <12.66% | IC50 [3, 12]: >4 mg/L | CR ([3]; mAb 1-D6): <1.48%

CCCCCCCC(=O)CCc1cc(OC)c(O)c(C(=O)O)c1 [2-hydroxy-3-methoxy-5-(3-oxodecyl) benzoic acid]
IC50 [1, 10]: >4 mg/L | CR ([1]; mAb 1-G12): <14.01% | IC50 [2, 11]: >4 mg/L | CR ([2]; mAb 1-F12): <12.66% | IC50 [3, 12]: 1.9528 mg/L (≈ 6.06 µM) | CR ([3]; mAb 1-D6): 3.03%

COc1cc(CCC(=O)O)ccc1O [3-(4-Hydroxy-3-methoxyphenyl) propionic Acid]
IC50 [1, 10]: >4 mg/L | CR ([1]; mAb 1-G12): <14.01% | IC50 [2, 11]: >4 mg/L | CR ([2]; mAb 1-F12): <12.66% | IC50 [3, 12]: 2.17533 mg/L (≈ 11.1 µM) | CR ([3]; mAb 1-D6): 2.72%

COc1cc(CNC(=O)CCCC/C=C/C(C)C)ccc1O [CPC, Capsaicin]
IC50 ([4]; coating antigen Hapten 1-OVA): 0.00502 mg/L (≈ 0.0164 µM) | IC50 ([4]; coating antigen Hapten 2-OVA): 0.13283 mg/L (≈ 0.435 µM) | IC50 ([4]; coating antigen Hapten 3-OVA): 0.27036 mg/L (≈ 0.885 µM) | IC50 ([4]; coating antigen Hapten 4-OVA): 0.00651 mg/L (≈ 0.0213 µM) | IC50 ([4]; coating antigen Hapten 5-OVA): 0.00379 mg/L (≈ 0.0124 µM) | IC50 [1, 13]: 1.22906 mg/L (≈ 4.02 µM) | IC50 [1, 14]: >4 mg/L | IC50 [1, 15]: >4 mg/L | IC50 [1, 16]: 0.83506 mg/L (≈ 2.73 µM) | IC50 [1, 17]: 0.33939 mg/L (≈ 1.11 µM) | IC50 [1, 18]: 0.66185 mg/L (≈ 2.17 µM) | IC50 [1, 10]: 1.22906 mg/L (≈ 4.02 µM) | CR ([1]; mAb 1-G12): 45.61% | IC50 ([5]; coating antigen Hapten 1-OVA): 0.03987 mg/L (≈ 0.131 µM) | IC50 ([5]; coating antigen Hapten 2-OVA): 0.54041 mg/L (≈ 1.77 µM) | IC50 ([5]; coating antigen Hapten 3-OVA): 0.56457 mg/L (≈ 1.85 µM) | IC50 ([5]; coating antigen Hapten 4-OVA): 0.02878 mg/L (≈ 0.0942 µM) | IC50 ([5]; coating antigen Hapten 5-OVA): 0.04559 mg/L (≈ 0.149 µM) | IC50 [2, 19]: 0.58442 mg/L (≈ 1.91 µM) | IC50 [2, 20]: >4 mg/L | IC50 [2, 21]: >4 mg/L | IC50 [2, 22]: 0.79654 mg/L (≈ 2.61 µM) | IC50 [2, 23]: 0.48151 mg/L | IC50 [2, 24]: 1.35443 mg/L (≈ 4.43 µM) | CR ([2]; mAb 1-F12): 86.62% | IC50 ([6]; coating antigen Hapten 1-OVA): >4 mg/L | IC50 ([6]; coating antigen Hapten 2-OVA): >4 mg/L | IC50 ([6]; coating antigen Hapten 3-OVA): >4 mg/L | IC50 ([6]; coating antigen Hapten 4-OVA): >4 mg/L | IC50 ([6]; coating antigen Hapten 5-OVA): >4 mg/L | IC50 ([6]; coating antigen Hapten 6-OVA): >4 mg/L | IC50 ([7]; coating antigen Hapten 1-OVA): 0.11875 mg/L (≈ 0.389 µM) | IC50 ([7]; coating antigen Hapten 2-OVA): 0.00961 mg/L (≈ 0.0315 µM) | IC50 ([7]; coating antigen Hapten 3-OVA): 0.01715 mg/L (≈ 0.0562 µM) | IC50 ([7]; coating antigen Hapten 4-OVA): 0.00119 mg/L (≈ 0.0039 µM) | IC50 [3, 25]: >4 mg/L | IC50 [3, 26]: >4 mg/L | IC50 [3, 27]: >4 mg/L | IC50 [3, 28]: 0.91716 mg/L (≈ 3 µM) | IC50 [3, 29]: 0.93917 mg/L (≈ 3.08 µM) | IC50 [3, 30]: 0.26434 mg/L (≈ 0.866 µM) | IC50 [3, 12]: >4 mg/L | CR ([3]; mAb 1-D6): <1.48% | IC50 ([8]; coating antigen Hapten 2-OVA): 0.01016 mg/L (≈ 0.0333 µM) | IC50 ([8]; coating antigen Hapten 3-OVA): 0.03008 mg/L (≈ 0.0985 µM) | IC50 ([8]; coating antigen Hapten 4-OVA): 0.00387 mg/L (≈ 0.0127 µM) | IC50 ([9]; coating antigen Hapten 1-OVA): 1.15967 mg/L (≈ 3.8 µM) | IC50 ([9]; coating antigen Hapten 2-OVA): 0.547 mg/L (≈ 1.79 µM) | IC50 ([9]; coating antigen Hapten 3-OVA): 0.79417 mg/L (≈ 2.6 µM) | IC50 ([9]; coating antigen Hapten 4-OVA): 0.02586 mg/L (≈ 0.0847 µM) | IC50 ([9]; coating antigen Hapten 5-OVA): 0.10327 mg/L (≈ 0.338 µM)

COc1cc(CNC(=O)CCCCCCC(C)C)ccc1O [DCPC, dihydrocapsaicin]
IC50 ([4]; coating antigen Hapten 1-OVA): 0.00581 mg/L (≈ 0.0189 µM) | IC50 ([4]; coating antigen Hapten 2-OVA): 0.05733 mg/L (≈ 0.186 µM) | IC50 ([4]; coating antigen Hapten 3-OVA): 0.25387 mg/L (≈ 0.826 µM) | IC50 ([4]; coating antigen Hapten 4-OVA): 0.01068 mg/L (≈ 0.0347 µM) | IC50 ([4]; coating antigen Hapten 5-OVA): 0.00313 mg/L (≈ 0.0102 µM) | IC50 [1, 13]: 0.70085 mg/L (≈ 2.28 µM) | IC50 [1, 14]: >4 mg/L | IC50 [1, 15]: >4 mg/L | IC50 [1, 16]: 0.72469 mg/L (≈ 2.36 µM) | IC50 [1, 17]: 0.37358 mg/L (≈ 1.22 µM) | IC50 [1, 18]: 0.35151 mg/L (≈ 1.14 µM) | IC50 [1, 10]: 0.70085 mg/L (≈ 2.28 µM) | CR ([1]; mAb 1-G12): 79.99% | IC50 ([5]; coating antigen Hapten 1-OVA): 0.00582 mg/L (≈ 0.0189 µM) | IC50 ([5]; coating antigen Hapten 2-OVA): 0.16652 mg/L (≈ 0.542 µM) | IC50 ([5]; coating antigen Hapten 3-OVA): 0.05575 mg/L (≈ 0.181 µM) | IC50 ([5]; coating antigen Hapten 4-OVA): 0.0109 mg/L (≈ 0.0355 µM) | IC50 ([5]; coating antigen Hapten 5-OVA): 0.01319 mg/L (≈ 0.0429 µM) | IC50 [2, 19]: 0.55714 mg/L (≈ 1.81 µM) | IC50 [2, 20]: >4 mg/L | IC50 [2, 21]: >4 mg/L | IC50 [2, 22]: 0.41585 mg/L (≈ 1.35 µM) | IC50 [2, 23]: 0.14358 mg/L | IC50 [2, 24]: 0.8841 mg/L (≈ 2.88 µM) | IC50 [2, 11]: 0.55714 mg/L (≈ 1.81 µM) | CR ([2]; mAb 1-F12): 90.86% | IC50 ([6]; coating antigen Hapten 1-OVA): >4 mg/L | IC50 ([6]; coating antigen Hapten 2-OVA): >4 mg/L | IC50 ([6]; coating antigen Hapten 3-OVA): >4 mg/L | IC50 ([6]; coating antigen Hapten 4-OVA): >4 mg/L | IC50 ([6]; coating antigen Hapten 5-OVA): 1.46054 mg/L (≈ 4.75 µM) | IC50 ([6]; coating antigen Hapten 6-OVA): >4 mg/L | IC50 ([7]; coating antigen Hapten 1-OVA): 0.00947 mg/L (≈ 0.0308 µM) | IC50 ([7]; coating antigen Hapten 2-OVA): 0.00485 mg/L (≈ 0.0158 µM) | IC50 ([7]; coating antigen Hapten 3-OVA): 0.00154 mg/L (≈ 0.00501 µM) | IC50 ([7]; coating antigen Hapten 4-OVA): 0.00073 mg/L (≈ 0.00237 µM) | IC50 [3, 25]: 0.96982 mg/L (≈ 3.15 µM) | IC50 [3, 26]: >4 mg/L | IC50 [3, 27]: >4 mg/L | IC50 [3, 28]: 0.70128 mg/L (≈ 2.28 µM) | IC50 [3, 29]: 0.58873 mg/L (≈ 1.91 µM) | IC50 [3, 30]: 0.16792 mg/L (≈ 0.546 µM) | IC50 [3, 12]: 0.96982 mg/L (≈ 3.15 µM) | CR ([3]; mAb 1-D6): 6.10% | IC50 ([8]; coating antigen Hapten 2-OVA): 0.00124 mg/L (≈ 0.00403 µM) | IC50 ([8]; coating antigen Hapten 3-OVA): 0.00062 mg/L (≈ 0.00202 µM) | IC50 ([8]; coating antigen Hapten 4-OVA): 0.00184 mg/L (≈ 0.00599 µM) | IC50 ([9]; coating antigen Hapten 1-OVA): 0.01598 mg/L (≈ 0.052 µM) | IC50 ([9]; coating antigen Hapten 2-OVA): 0.10263 mg/L (≈ 0.334 µM) | IC50 ([9]; coating antigen Hapten 3-OVA): 0.25386 mg/L (≈ 0.826 µM) | IC50 ([9]; coating antigen Hapten 4-OVA): 0.01135 mg/L (≈ 0.0369 µM) | IC50 ([9]; coating antigen Hapten 5-OVA): 0.03124 mg/L (≈ 0.102 µM)
